Source: ChEMBL document CHEMBL1155099, “Natural products in parallel synthesis: triazole libraries of nonactic acid” (2008)
Active and inactive are the calls of the source.

Experiments:
Type in all cases: functional, organism-based
[1] = system: Bacillus anthracis; test: Antibacterial activity against Bacillus anthracis at 1mM by almar blue dye reduction assay
[2] = system: Bacillus cereus; test: Antibacterial activity against Bacillus cereus at 1 mM by almar blue dye reduction assay
Method in brief: (§1)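 Single-point primary screen at 1 mM using Alamar Blue dye reduction as the growth read-out.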

[3] = system: Bacillus subtilis; test: Antibacterial activity against Bacillus subtilis at 1 mM by almar blue dye reduction assay; method in brief: as §1
[4] = system: Staphylococcus aureus; test: Antibacterial activity against Staphylococcus aureus at 1 mM by almar blue dye reduction assay; method in brief: as §1
[5] = system: Escherichia coli; test: Antibacterial activity against Escherichia coli at 1 mM by almar blue dye reduction assay; method in brief: as §1
[6] = system: Pseudomonas aeruginosa; test: Antibacterial activity against Pseudomonas aeruginosa at 1 mM by almar blue dye reduction assay; method in brief: as §1
[7] = system: Candida albicans; test: Antifungal activity against Candida albicans at 1 mM by almar blue dye reduction assay; method in brief: as §1
[8] = system: Cryptococcus neoformans; test: Antifungal activity against Cryptococcus neoformans at 1 mM by almar blue dye reduction assay; method in brief: as §1
[9] = system: Saccharomyces cerevisiae; test: Antifungal activity against Saccharomyces cerevisiae at 1 mM by almar blue dye reduction assay; method in brief: as §1

Measured: Activity

C[C@H](C[C@@H]1CC[C@H]([C@@H](C)C(=O)N2CCN(CC3CCCO3)CC2)O1)n1cc(C#Cc2ccccc2[N+](=O)[O-])nn1 (stereo partly drawn)
inactive: all assays above

CCN(CC)C(=O)[C@H](C)[C@H]1CC[C@@H](C[C@@H](C)n2cc(C#CCN3CCC(c4ccccc4)CC3)nn2)O1
inactive: all assays above

CC(C)CC#Cc1cn([C@H](C)C[C@@H]2CC[C@H]([C@@H](C)C(=O)NC(C)C)O2)nn1
inactive: all assays above

CCN(CC)C(=O)[C@H](C)[C@H]1CC[C@@H](C[C@@H](C)n2cc(C#Cc3ccc(OC)cc3)nn2)O1
inactive: all assays above

CC(C)NC(=O)[C@H](C)[C@H]1CC[C@@H](C[C@@H](C)n2cc(C#CCN(C)C)nn2)O1
inactive: all assays above

CCN(CC)C(=O)[C@H](C)[C@H]1CC[C@@H](C[C@@H](C)n2cc(C#Cc3ccc(C(F)(F)F)cc3)nn2)O1
inactive: all assays above

COCCNCC#Cc1cn([C@H](C)C[C@@H]2CC[C@H]([C@@H](C)C(=O)N3CCN(CC4CCCO4)CC3)O2)nn1 (stereo partly drawn)
inactive: all assays above

C[C@H](C[C@@H]1CC[C@H]([C@@H](C)C(=O)N2CCN(CC3CCCO3)CC2)O1)n1cc(C#CCN(C)CCc2ccccc2)nn1 (stereo partly drawn)
inactive: all assays above

C[C@H](C[C@@H]1CC[C@H]([C@@H](C)C(=O)N2CCCC2)O1)n1cc(C#CCOc2ccc(Br)cc2)nn1
inactive: all assays above

C[C@H](C[C@@H]1CC[C@H]([C@@H](C)C(=O)N(C)Cc2ccccc2)O1)n1cc(C#Cc2ccc(-c3ccccc3)cc2)nn1
inactive: all assays above

COCC#Cc1cn([C@H](C)C[C@@H]2CC[C@H]([C@@H](C)C(=O)N3CCCC3)O2)nn1
inactive: all assays above

CCN(CC)C(=O)[C@H](C)[C@H]1CC[C@@H](C[C@@H](C)n2cc(C#Cc3ccc(-c4ccccc4)cc3)nn2)O1
inactive: all assays above

C[C@H](C[C@@H]1CC[C@H]([C@@H](C)C(=O)N2CCN(CC3CCCO3)CC2)O1)n1cc(C#Cc2ccccn2)nn1 (stereo partly drawn)
inactive: all assays above

C[C@H](C[C@@H]1CC[C@H]([C@@H](C)C(=O)N(C)Cc2ccccc2)O1)n1cc(C#Cc2ccccc2[N+](=O)[O-])nn1
inactive: all assays above

COCCNCC#Cc1cn([C@H](C)C[C@@H]2CC[C@H]([C@@H](C)C(=O)N(C)Cc3ccccc3)O2)nn1
inactive: all assays above

C[C@H](CC1CCC([C@@H](C)C(=O)N2CCN(CC3CCCO3)CC2)O1)n1cc(C#CCOC(=O)OCc2ccccc2)nn1 (single isomer, unassigned)
inactive: all assays above

CC(C)NC(=O)[C@H](C)[C@H]1CC[C@@H](C[C@@H](C)n2cc(C#CCN(C)CCc3ccccc3)nn2)O1
inactive: all assays above
